Active and inactive are the calls of the source.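 The calls were made as follows: active = compound moving the glutamate curve by at least twofold either way, or glutamate peak under 75% or over 125%; inactive = the rest.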
Biological target: Metabotropic glutamate receptor 4 (Rattus norvegicus) (UniProt P31423)
Test: rat mGlu4 allosteric modulation, glutamate curve shift, profiling panel, selectivity assay for mGlu5 PAM project, thallium flux, HEK/GIRK cells (AID 588734)
Settings: glutamate CRC shift, at 10 µM; Emax: measured here: glutamate max response with compound
Method in brief: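 Test system: HEK/GIRK cells with rat mGlu4; Probe or stimulus: glutamate dose-response curve; Compound dosing: single test compound dose, 10 µM final; Times: 45 min dye loading, 37 °C; Technique: thallium flux fluorescence slope; Measure: fold shift in glutamate EC50, control versus compound-treated, four-parameter fits; Control set: glutamate curve without test compound as reference.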

Chain of Metabotropic glutamate receptor 4 (Rattus norvegicus) (P31423 whole entry, looked up): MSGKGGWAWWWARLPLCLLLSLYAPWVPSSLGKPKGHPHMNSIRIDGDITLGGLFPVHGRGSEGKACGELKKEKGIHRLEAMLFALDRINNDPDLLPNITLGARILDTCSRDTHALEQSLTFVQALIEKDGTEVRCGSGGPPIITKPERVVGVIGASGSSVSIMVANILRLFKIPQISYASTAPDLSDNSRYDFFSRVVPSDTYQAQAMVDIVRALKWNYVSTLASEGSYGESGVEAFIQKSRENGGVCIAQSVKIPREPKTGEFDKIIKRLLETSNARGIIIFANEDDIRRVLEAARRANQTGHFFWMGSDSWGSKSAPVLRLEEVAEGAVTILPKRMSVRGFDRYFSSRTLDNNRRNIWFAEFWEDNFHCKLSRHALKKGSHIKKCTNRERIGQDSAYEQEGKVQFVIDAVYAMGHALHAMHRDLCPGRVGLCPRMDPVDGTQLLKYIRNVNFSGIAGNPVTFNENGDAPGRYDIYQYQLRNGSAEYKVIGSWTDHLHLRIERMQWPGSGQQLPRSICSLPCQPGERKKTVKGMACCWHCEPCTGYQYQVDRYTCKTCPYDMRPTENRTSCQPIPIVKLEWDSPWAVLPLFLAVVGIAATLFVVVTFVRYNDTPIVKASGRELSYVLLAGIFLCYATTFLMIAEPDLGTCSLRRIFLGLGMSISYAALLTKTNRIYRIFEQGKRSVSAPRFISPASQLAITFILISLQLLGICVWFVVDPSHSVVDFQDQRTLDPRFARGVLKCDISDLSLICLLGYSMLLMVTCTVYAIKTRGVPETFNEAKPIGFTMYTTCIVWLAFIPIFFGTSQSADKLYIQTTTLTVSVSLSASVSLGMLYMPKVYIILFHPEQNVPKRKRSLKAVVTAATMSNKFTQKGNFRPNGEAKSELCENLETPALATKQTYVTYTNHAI

Structure (SMILES) | Emax [%] | fold shift
C[C@@H](NC(=O)c1ccc(C#Cc2cccc(F)c2)cn1)C(C)(C)O | 90 | 0.88 (inactive)
CC1(NC(=O)c2ccc(C#Cc3cccc(F)c3)cn2)COC1 | 93 | 1 (inactive)

Reference: PubChem BioAssay AID588734 (Vanderbilt Specialized Chemistry Center, 2011)
